High-throughput results deposited in PubChem by several laboratories.
Mdm2-MdmX inh – inhibitors of human Mdm2-MdmX association, primary screen, cell-based, luminescence, split luciferase, SaOS-2, uHTS. Protein Mdm4 (Homo sapiens) + E3 ubiquitin-protein ligase Mdm2 (Homo sapiens), …. SaOS-2 split-luciferase Mdm2/MdmX complementation. inhibition, % at 8 µM. hit rate 3% among 330,000. AID 485346, 2010;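 active means inhibition of at least 50% at 8 µM in the primary screen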
Target sequence (O15151 whole entry, looked up): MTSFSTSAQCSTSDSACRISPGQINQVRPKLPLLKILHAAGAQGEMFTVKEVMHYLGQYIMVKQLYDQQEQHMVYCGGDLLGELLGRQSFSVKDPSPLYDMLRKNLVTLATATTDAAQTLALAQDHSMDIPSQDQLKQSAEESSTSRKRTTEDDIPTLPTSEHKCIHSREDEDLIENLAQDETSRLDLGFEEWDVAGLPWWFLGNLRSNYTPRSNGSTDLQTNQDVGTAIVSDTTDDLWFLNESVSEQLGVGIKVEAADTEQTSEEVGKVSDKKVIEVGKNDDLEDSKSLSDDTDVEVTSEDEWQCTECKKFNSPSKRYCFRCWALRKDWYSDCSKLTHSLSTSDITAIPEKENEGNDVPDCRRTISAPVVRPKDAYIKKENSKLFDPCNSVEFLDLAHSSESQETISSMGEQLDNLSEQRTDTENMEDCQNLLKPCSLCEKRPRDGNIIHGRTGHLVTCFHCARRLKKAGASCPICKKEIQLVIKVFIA
Target sequence (Q00987 whole entry, looked up): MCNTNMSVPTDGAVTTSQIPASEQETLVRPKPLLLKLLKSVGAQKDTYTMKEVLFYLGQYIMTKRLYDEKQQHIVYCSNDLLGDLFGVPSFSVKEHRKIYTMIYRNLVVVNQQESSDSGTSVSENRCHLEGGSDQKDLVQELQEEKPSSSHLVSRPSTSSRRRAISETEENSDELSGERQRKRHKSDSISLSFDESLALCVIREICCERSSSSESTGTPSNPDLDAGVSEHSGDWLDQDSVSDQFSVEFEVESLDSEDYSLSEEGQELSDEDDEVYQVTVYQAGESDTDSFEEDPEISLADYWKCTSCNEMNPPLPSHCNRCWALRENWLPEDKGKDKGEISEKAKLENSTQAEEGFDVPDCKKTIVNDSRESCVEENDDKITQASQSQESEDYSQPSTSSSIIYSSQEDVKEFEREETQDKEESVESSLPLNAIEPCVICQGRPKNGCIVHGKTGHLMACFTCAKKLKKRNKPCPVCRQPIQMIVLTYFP
T cruzi repl – inhibitors of intracellular T. cruzi growth, primary screen, luminescence, NIH3T3 host cells; T. cruzi beta-gal in NIH3T3, 90 h; inhibition, % (concentration not given with the values); hit rate 1.4% among 300,000; AID 1885, 2009;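 active means mean inhibition across valid replicates above about 55%, limit read from the data; inconclusive means mean below that limit but half or more replicates reach it; inactive means mean below it, under half of replicates reach it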;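 further: signal also drops with host cell toxicity which is not excluded here; 0% = plate median of DMSO wells and 100% = zero luminescence signal; higher percent means less beta-gal luminescence so fewer parasites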
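Test system: β-gal T. cruzi (Tulahuen C4) inside NIH/3T3 cells / Quantity: 5,000 cells/well / Measured by: luminescence from GalScreen with 0.05% NP40, read after 60 min / Medium: DMEM plus 2% FBS / Measure: parasite load inhibition, % / Reagent: Tulahuen C4 trypomastigotes, 5000/well / Schedule: co-culture of at least 90 h after 3 h attachment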
CSC inhib – cancer stem cell viability inhibitors, primary screen, luminescence. cancer stem cell-like cells viability. inhibition, % at 7.5 µM. hit rate 1.1% among 300,000. AID 2717, 2010; in the data active means inhibition above about 75%; inconclusive means no clear call, values can overlap the other calls; tested in HMLE shEcad cells
Beta apoptosis – inhibitors of cytokine-induced beta cell apoptosis, primary screen, luminescence | INS-1E cytokine-induced death, ATP luminescence, 48 h; percent of positive-control rescue, neutral wells zero | protection from apoptosis, % (test concentration not listed) | hit rate 0.8% among 300,000 | AID 435005, 2010;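 active means Every replicate reaches about 75%, or at least half do and their mean reaches it too, limit read from the data; inconclusive means At least half of replicates reach the limit but their mean does not; inactive means Under half of replicates reach the limit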;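 further: 0% = cytokine-treated negative control wells and 100% = positive control rescue; higher means more ATP so stronger rescue from cytokine killing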
SKKanGAS inh – S. pyogenes SKKanGAS growth inhibitors in kanamycin, primary screen, streptokinase expression inhibitor project, SKKanGAS strain, BacTiter-Glo luminescence; inhibition, % at 7.5 µM; 6 h; AID 1662, 2009; hit rate 1.3% among 300,000;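 active means mean replicate score, as percent of positive control median, at least 50; inconclusive means mean below 50 but one replicate at or above 50; inactive means mean and every replicate below 50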;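 further: strain carries kanamycin resistance gene driven by streptokinase promoter and grows in 40 µg/ml kanamycin; loss of luminescence reflects streptokinase promoter inhibition or plain growth inhibition; 0% = median of DMSO wells and 100% = positive control at its reference dose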
Calb FLC – C. albicans growth inhibition with fluconazole, primary screen, CaCi-2 strain, Alamar Blue fluorescence; growth inhibition, % (concentration not given with the values); hit rate 0.57% among 300,000; AID 1979, 2009; C. albicans CaCi-2 (fluconazole-resistant clinical isolate) + fluconazole, 48 h;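 active means growth inhibition above about 58% in most replicates, limit read from the data, passing the limit was not always enough; inconclusive means exactly half the replicates above a set limit; inactive means most replicates below a set limit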;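 further: all wells also contain fluconazole at 8 µg/ml as a sub-toxic cotreatment; 0% = median of DMSO wells and 100% = median of geldanamycin control wells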
* = called active by the depositor; ? = inconclusive; . = not tested or not shown. An excerpt weighted towards active compounds, which were near 5.7% of everything screened.

SMILES	Mdm2-MdmX inh	T cruzi repl	CSC inhib	Beta apoptosis	SKKanGAS inh	Calb FLC
Cc1ccc(S(=O)(=O)NCc2ccccn2)c(C)c1C	-16	-10	-16	.	2	17
O=C(O)c1ccccc1SCCS(=O)(=O)c1ccc(Cl)cc1Cl	-1	-8	-5	-2	2	7
COc1ccc(C(c2nnnn2Cc2ccccc2)N2CCN(c3nc4ccccc4s3)CC2)cc1 (stereo unspecified)	28	64*	-1	2	15	-2
O/N=C(/c1ccccc1)c1cc2cc(Br)cc(Br)c2o1	6	1	9	0	7	0
O=C(Nc1ccc(F)cc1)C1CCN(S(=O)(=O)c2ccc3[nH]c(=O)oc3c2)CC1	29	-13	-9	-3	-2	-6
Cc1ccc(/C=C/c2ccc3cccc(O)c3n2)s1	-97	5	40	9	76*	-4
CC(C)OC(=O)c1cccnc1N1CCN(c2cccc(Cl)c2)CC1	15	20	10	4	60*	-9
Cc1ncc(CN2CCCC(C(=O)Nc3ccc(-c4cccc(F)c4)cc3)C2)s1 (stereo unspecified)	23	35	101*	-11	0	15
c1ccc(-c2nc(N3CCCCCC3)nc(-n3ccnc3)n2)cc1	3	53	69	2	86*	-22
O=S(=O)(c1ccc(F)c(Cl)c1)N1CCN(C/C=C/c2ccccc2)CC1	2	.	.	-6	.	.
O=S(=O)(Cc1ccccc1)Nc1ccc(F)cc1	-8	-7	-3	2	-3	2
O=C(Nc1cc([N+](=O)[O-])ccc1F)C1CCN(S(=O)(=O)c2cccs2)CC1	-9	.	-6	-1	.	.
Cc1cc(/C=C2/SC(=O)NC2=O)c(C)n1-c1ccc(N2CCOCC2)cc1	8	10	.	16	90*	-1
O=C(COc1ccc(Cl)cc1)NC1=NN(c2ccccc2)C(=O)C1	-1	-22	-3	-1	62*	17
CCC(=O)N1c2ccc(S(=O)(=O)NCCc3ccc(OC)c(OC)c3)cc2CC1C (stereo unspecified)	5	-4	12	-14	-5	-1
Cc1ccc2c(c1)c1c3n2CCN(C(=O)CN2CCN(C)CC2)C3CCC1 (stereo unspecified)	43	31	21	-2	-4	-5
COc1ccccc1N(C(=O)c1snc(C(N)=O)c1N)C(C(=O)NC1CCCC1)c1ccc(N(C)C)cc1 (stereo unspecified)	-5	20	-2	-4	-1	7
Cc1ccc(Cl)cc1NC(=O)c1cc(NC(=O)C2CCCCC2C(=O)O)ccc1N1CCOCC1 (stereo unspecified)	0	2	0	-4	9	19
NNC(=O)C(Cc1cnc[nH]1)NC(=O)OCc1ccccc1 (stereo unspecified)	4	-1	-3	.	-3	4
CC(C(=O)c1ccccc1)[n+]1cccc(Br)c1 (stereo unspecified)	22	-3	-12	-6	0	75*
CN(C)CCN(Cc1ccco1)C(=O)c1cc2c(Cl)nc3ccccc3c2s1	21	63*	-12	-7	7	4
CC(C)(C)C1CCC(OC(=O)C[N+]2(C)CCCCC2)CC1 (stereo unspecified)	-6	-17	58	3	-11	79*
Cn1cc(/C=N/Nc2ccccc2)c2ccccc21	-1	7	-7	-1	5	101*
O=C(Nc1ccc(Cl)c(-c2nc3ccccc3[nH]2)c1)c1ccc2c(c1)OCO2	6	26	0	2	17	-5
O=C(NCC(c1cccnc1)N1CCN(c2ccccc2)CC1)OCc1ccccc1 (stereo unspecified)	17	54	10	3	-15	-26
COCCCNC(=O)COc1cc2c(c3oc(=O)c(C)c(C)c13)CCC(C)(C)O2	23	8	0	4	0	5
CC(C)CCN1C(=O)c2ccc(C(=O)Nc3ccc(Br)cc3C(=O)O)cc2C1=O	17	0	12	.	?	82*
COc1cccc(C(=O)C2CCCN(Cc3ccc(OC)c(Cn4cncn4)c3)C2)c1 (stereo unspecified)	-13	58*	-1	-3	13	-7
